According to PMC4120670 (Kidney International, 2014):
Values belong to the molecule of their own block, whether it stands above or below them.

How the values were obtained:
OCT3 = molecular target: T1, OCT3 (Homo sapiens, UniProt O75751); assay: Inhibition of OCT3 transport of 1-methyl-4-phenylpyridinium; type: cell-based
T1 sequence (O75751 1-556): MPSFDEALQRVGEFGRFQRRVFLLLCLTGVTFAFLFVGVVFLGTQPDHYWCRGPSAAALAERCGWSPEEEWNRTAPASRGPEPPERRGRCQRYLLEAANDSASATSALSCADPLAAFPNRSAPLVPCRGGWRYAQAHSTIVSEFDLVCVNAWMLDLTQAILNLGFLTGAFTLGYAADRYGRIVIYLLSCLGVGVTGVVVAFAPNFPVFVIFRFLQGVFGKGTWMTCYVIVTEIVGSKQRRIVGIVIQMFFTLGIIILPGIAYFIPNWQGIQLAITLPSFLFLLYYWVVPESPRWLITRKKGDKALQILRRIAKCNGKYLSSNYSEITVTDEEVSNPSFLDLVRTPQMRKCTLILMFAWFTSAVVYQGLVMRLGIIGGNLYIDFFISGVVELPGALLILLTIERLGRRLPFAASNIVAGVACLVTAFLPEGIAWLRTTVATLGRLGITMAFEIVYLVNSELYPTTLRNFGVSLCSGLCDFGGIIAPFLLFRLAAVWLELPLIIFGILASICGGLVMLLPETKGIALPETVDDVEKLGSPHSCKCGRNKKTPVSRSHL

MATE2-K [1] = molecular target: T2, MATE2-K (Homo sapiens, UniProt Q86VL8); assay: Inhibition of MATE2-K transport of tetraethylammonium; type: cell-based
T2 sequence (Q86VL8 1-566 isoform Q86VL8-3): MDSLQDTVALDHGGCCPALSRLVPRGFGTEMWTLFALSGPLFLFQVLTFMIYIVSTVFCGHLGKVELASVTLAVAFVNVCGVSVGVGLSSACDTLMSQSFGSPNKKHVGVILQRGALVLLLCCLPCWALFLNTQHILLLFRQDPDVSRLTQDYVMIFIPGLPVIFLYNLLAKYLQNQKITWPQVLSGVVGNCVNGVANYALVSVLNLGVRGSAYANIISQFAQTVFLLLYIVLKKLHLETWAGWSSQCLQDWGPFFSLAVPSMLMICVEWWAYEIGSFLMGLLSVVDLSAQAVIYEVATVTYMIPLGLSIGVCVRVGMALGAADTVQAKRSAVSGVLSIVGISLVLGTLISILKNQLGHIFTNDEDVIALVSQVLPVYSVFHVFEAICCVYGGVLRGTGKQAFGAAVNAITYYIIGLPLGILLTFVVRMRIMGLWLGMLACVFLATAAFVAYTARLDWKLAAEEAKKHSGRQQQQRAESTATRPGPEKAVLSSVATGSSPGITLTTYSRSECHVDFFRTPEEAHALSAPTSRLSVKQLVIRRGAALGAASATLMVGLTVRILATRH

OAT2 [2] = molecular target: T3, OAT2 (Homo sapiens, UniProt Q9Y694); assay: Inhibition of OAT2 transport of 3′,5′-cyclic GMP; type: cell-based
T3 sequence (Q9Y694 1-548): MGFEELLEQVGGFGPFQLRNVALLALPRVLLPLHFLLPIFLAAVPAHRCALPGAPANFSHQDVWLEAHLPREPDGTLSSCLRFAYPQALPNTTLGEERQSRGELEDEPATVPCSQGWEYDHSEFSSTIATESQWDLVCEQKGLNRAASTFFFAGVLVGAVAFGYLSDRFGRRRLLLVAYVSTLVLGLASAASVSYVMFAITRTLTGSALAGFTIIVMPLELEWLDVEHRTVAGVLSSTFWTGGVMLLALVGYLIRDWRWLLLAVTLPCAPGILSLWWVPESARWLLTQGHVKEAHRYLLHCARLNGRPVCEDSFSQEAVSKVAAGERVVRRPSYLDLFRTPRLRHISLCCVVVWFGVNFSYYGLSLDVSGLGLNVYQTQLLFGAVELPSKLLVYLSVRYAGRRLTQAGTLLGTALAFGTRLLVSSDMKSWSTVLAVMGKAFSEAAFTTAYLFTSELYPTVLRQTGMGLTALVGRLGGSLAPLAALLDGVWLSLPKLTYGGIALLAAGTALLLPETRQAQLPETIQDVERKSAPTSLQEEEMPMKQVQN

OCT2 = molecular target: T4, OCT2 (Homo sapiens, UniProt O15244); assay: Inhibition of OCT2 transport of tetraethylammonium; type: cell-based
T4 sequence (O15244 1-555): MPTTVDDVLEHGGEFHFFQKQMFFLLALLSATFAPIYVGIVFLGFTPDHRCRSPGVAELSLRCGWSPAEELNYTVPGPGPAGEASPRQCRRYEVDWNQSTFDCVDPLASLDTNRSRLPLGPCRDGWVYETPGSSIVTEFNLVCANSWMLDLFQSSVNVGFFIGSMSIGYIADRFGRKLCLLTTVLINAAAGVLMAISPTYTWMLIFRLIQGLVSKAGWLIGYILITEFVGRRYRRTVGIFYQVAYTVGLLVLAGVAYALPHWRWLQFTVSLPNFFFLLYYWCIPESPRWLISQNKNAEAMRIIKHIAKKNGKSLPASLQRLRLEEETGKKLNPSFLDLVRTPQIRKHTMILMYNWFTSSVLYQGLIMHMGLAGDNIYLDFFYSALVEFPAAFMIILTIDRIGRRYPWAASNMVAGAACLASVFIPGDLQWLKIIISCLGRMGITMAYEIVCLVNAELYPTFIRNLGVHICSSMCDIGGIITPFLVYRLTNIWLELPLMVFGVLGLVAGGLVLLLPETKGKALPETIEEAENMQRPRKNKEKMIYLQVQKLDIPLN

[3] = most prominent effects, clinical; cited from earlier work
[4] = more modest effects, clinical; cited from earlier work
OAT3 [5] = molecular target: T5, OAT3 (Homo sapiens, UniProt Q8TCC7); conditions: human OAT3, transiently transfected HEK293 cells; cited from earlier work
T5 sequence (Q8TCC7 1-542): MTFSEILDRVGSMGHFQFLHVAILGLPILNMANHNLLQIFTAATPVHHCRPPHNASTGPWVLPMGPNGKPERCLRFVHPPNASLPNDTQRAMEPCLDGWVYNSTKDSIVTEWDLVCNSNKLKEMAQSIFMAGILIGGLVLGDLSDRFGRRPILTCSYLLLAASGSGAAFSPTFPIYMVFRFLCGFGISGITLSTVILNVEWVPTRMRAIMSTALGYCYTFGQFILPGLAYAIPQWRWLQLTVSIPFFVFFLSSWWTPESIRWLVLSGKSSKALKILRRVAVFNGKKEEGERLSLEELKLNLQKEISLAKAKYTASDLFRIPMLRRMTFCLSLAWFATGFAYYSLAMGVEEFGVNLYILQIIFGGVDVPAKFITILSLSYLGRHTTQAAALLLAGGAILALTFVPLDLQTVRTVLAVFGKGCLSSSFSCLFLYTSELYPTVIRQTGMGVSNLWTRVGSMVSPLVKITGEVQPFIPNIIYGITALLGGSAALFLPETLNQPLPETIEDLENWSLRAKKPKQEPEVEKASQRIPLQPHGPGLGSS

OAT3 [6] = molecular target: T5, OAT3; type: cell-based; conditions: transiently transfected HEK293 cells; data not shown
OAT2 [7] = molecular target: T3, OAT2; assay: Creatinine transport by OAT2 in transiently transfected MDCKII cells; type: cell-based
MATE2-K [8] = molecular target: T2, MATE2-K; assay: Creatinine transport by MATE2-K in transiently transfected MDCKII cells; type: cell-based
MATE1 = molecular target: T6, MATE1 (Homo sapiens, UniProt Q96FL8); assay: Creatinine transport by MATE1 in transiently transfected MDCKII cells; type: cell-based
T6 sequence (Q96FL8 1-570): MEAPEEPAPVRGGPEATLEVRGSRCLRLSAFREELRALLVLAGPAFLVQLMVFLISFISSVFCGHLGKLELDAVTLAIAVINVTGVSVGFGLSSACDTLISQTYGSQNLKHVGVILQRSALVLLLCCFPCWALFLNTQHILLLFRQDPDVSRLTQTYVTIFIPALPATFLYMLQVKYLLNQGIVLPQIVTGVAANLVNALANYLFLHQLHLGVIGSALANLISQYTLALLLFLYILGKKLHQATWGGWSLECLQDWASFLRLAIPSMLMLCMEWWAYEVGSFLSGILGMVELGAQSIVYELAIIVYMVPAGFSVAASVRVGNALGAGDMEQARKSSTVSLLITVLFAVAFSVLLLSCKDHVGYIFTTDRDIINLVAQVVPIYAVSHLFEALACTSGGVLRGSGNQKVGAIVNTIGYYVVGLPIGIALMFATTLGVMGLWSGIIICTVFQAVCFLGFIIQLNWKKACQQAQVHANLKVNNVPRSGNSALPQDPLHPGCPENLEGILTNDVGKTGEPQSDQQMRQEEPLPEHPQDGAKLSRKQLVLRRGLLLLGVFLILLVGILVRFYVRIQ
Procedure, shortened: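 Transiently transfected polarized MDCKII cells were preincubated 20 min in Hank's balanced salt solution with 30 mmol/l NH4Cl. Uptake was started by adding creatinine, 31 μmol/l to 20 mmol/l, to the chamber matching the transporter's apical or basolateral expression. Cells were washed four times with ice-cold PBS and extracted in 1:1 acetonitrile:water. Intracellular substrate was counted radiometrically. Kinetic constants were fitted from concentration dependence over n⩾3 independent experiments.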

[9] = substrate: CN1CC(=O)NC1=N; assay: Creatinine transport by OCT3 in transiently transfected MDCKII cells; type: cell-based, human; conditions: other: creatinine transport by OCT3, transiently transfected cells
[10] = substrate: CN1CC(=O)NC1=N; assay: Creatinine transport by OAT2 in transiently transfected MDCKII cells; type: cell-based, human; conditions: other: creatinine transport by OAT2, transiently transfected cells
[11] = substrate: CN1CC(=O)NC1=N; assay: Creatinine transport by OCT2 in transiently transfected MDCKII cells; type: cell-based, human; conditions: other: creatinine transport by OCT2, transiently transfected cells

IC50 (OCT3): 87.7 ± 55.1 µM
IC50 (MATE2-K [1]): 46.6 ± 7.23 µM
IC50 (OAT2 [2]): 72.8 ± 17 µM
IC50 (OCT2): 135 ± 16 µM
Molecule: CN/C(=N/CCSCc1nc[nH]c1C)NC#N [Cimetidine, cimetidine]
Decreases in creatinine clearance [3]: 15–34 ml/min per 1.73 m^2

Molecule: Cc1cc(/C=C/C#N)cc(C)c1Nc1ccnc(Nc2ccc(C#N)cc2)n1 [Rilpivirine, rilpivirine]
Serum creatinine increases [4]: ~0.1 mg/dL

Molecule: CC(C)c1nc(CN(C)C(=O)N[C@H](C(=O)N[C@@H](Cc2ccccc2)C[C@H](O)[C@H](Cc2ccccc2)NC(=O)OCc2cncs2)C(C)C)cs1 [Ritonavir, ritonavir]
Concentration-dependent inhibition of OAT2-dependent transport (OAT2 [2]; model substrate, curve could not be generated): lack of concentration-dependent inhibition

IC50 (OCT2): 68 ± 5.2 µM
Molecule: COc1cc(Cc2cnc(N)nc2N)cc(OC)c1OC [Trimethoprim, trimethoprim]

Vmax (OAT2 [7]; creatinine transport by OAT2): 117 × 10^4 pmol/min per mRNA copy number
Transport rate for OAT2 relative to OCT2 (OAT2 [7]; physiological creatinine concentration (100 μmol/l), faster than OCT2): 4.7 fold
Transport rate for OAT2 relative to OCT3 (OAT2 [7]; physiological creatinine concentration (100 μmol/l), faster than OCT3): 2.3 fold
Vmax (MATE2-K [8]; creatinine transport by MATE2-K): >20 × 10^4 pmol/min per mRNA copy number
Km (MATE2-K [8]; human, transiently transfected MDCKII cells expressing MATE2-K): > 2000 µM
Vmax (MATE1; creatinine transport by MATE1): >2 × 10^4 pmol/min per mRNA copy number
Km (MATE1; human, transiently transfected MDCKII cells expressing MATE1): > 2000 µM
Molecule: CN1CC(=O)NC1=N [creatinine]
Increase in creatinine accumulation over mock transfection (OAT3 [5]): 60%
OAT3-dependent transport of creatinine (OAT3 [6]): no OAT3-dependent transport of creatinine was observed

B1: OCT3 (Homo sapiens) (protein)
chain: MPSFDEALQRVGEFGRFQRRVFLLLCLTGVTFAFLFVGVVFLGTQPDHYWCRGPSAAALAERCGWSPEEEWNRTAPASRGPEPPERRGRCQRYLLEAANDSASATSALSCADPLAAFPNRSAPLVPCRGGWRYAQAHSTIVSEFDLVCVNAWMLDLTQAILNLGFLTGAFTLGYAADRYGRIVIYLLSCLGVGVTGVVVAFAPNFPVFVIFRFLQGVFGKGTWMTCYVIVTEIVGSKQRRIVGIVIQMFFTLGIIILPGIAYFIPNWQGIQLAITLPSFLFLLYYWVVPESPRWLITRKKGDKALQILRRIAKCNGKYLSSNYSEITVTDEEVSNPSFLDLVRTPQMRKCTLILMFAWFTSAVVYQGLVMRLGIIGGNLYIDFFISGVVELPGALLILLTIERLGRRLPFAASNIVAGVACLVTAFLPEGIAWLRTTVATLGRLGITMAFEIVYLVNSELYPTTLRNFGVSLCSGLCDFGGIIAPFLLFRLAAVWLELPLIIFGILASICGGLVMLLPETKGIALPETVDDVEKLGSPHSCKCGRNKKTPVSRSHL
Km [9]: 1320 ± 380 µM

B2: OAT2 (Homo sapiens) (protein)
chain: MGFEELLEQVGGFGPFQLRNVALLALPRVLLPLHFLLPIFLAAVPAHRCALPGAPANFSHQDVWLEAHLPREPDGTLSSCLRFAYPQALPNTTLGEERQSRGELEDEPATVPCSQGWEYDHSEFSSTIATESQWDLVCEQKGLNRAASTFFFAGVLVGAVAFGYLSDRFGRRRLLLVAYVSTLVLGLASAASVSYVMFAITRTLTGSALAGFTIIVMPLELEWLDVEHRTVAGVLSSTFWTGGVMLLALVGYLIRDWRWLLLAVTLPCAPGILSLWWVPESARWLLTQGHVKEAHRYLLHCARLNGRPVCEDSFSQEAVSKVAAGERVVRRPSYLDLFRTPRLRHISLCCVVVWFGVNFSYYGLSLDVSGLGLNVYQTQLLFGAVELPSKLLVYLSVRYAGRRLTQAGTLLGTALAFGTRLLVSSDMKSWSTVLAVMGKAFSEAAFTTAYLFTSELYPTVLRQTGMGLTALVGRLGGSLAPLAALLDGVWLSLPKLTYGGIALLAAGTALLLPETRQAQLPETIQDVERKSAPTSLQEEEMPMKQVQN
Km [10]: 986 ± 177 µM

B3: OCT2 (Homo sapiens) (protein)
chain: MPTTVDDVLEHGGEFHFFQKQMFFLLALLSATFAPIYVGIVFLGFTPDHRCRSPGVAELSLRCGWSPAEELNYTVPGPGPAGEASPRQCRRYEVDWNQSTFDCVDPLASLDTNRSRLPLGPCRDGWVYETPGSSIVTEFNLVCANSWMLDLFQSSVNVGFFIGSMSIGYIADRFGRKLCLLTTVLINAAAGVLMAISPTYTWMLIFRLIQGLVSKAGWLIGYILITEFVGRRYRRTVGIFYQVAYTVGLLVLAGVAYALPHWRWLQFTVSLPNFFFLLYYWCIPESPRWLISQNKNAEAMRIIKHIAKKNGKSLPASLQRLRLEEETGKKLNPSFLDLVRTPQIRKHTMILMYNWFTSSVLYQGLIMHMGLAGDNIYLDFFYSALVEFPAAFMIILTIDRIGRRYPWAASNMVAGAACLASVFIPGDLQWLKIIISCLGRMGITMAYEIVCLVNAELYPTFIRNLGVHICSSMCDIGGIITPFLVYRLTNIWLELPLMVFGVLGLVAGGLVLLLPETKGKALPETIEEAENMQRPRKNKEKMIYLQVQKLDIPLN
Km [11]: 1860 ± 370 µM
